Series [1] is described as follows: Inhibition of complex 1 in bovine heart mitochondrial membranes in presence of NADH. The arrangement: species or system Bos taurus.
Series [2] relates to LNCaP C4-2. In words: Antiproliferative activity against human C4-2 cells at 1 uM after 150 hrs. The format is functional, cell-based. In short, it runs like this: (§1)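 Seeded at 1,000 cells/well in RPMI 1640 with 10% FBS, 25 mM HEPES and 1 mM pyruvate; after 24 h, 1 μM rotenoid (ethanolic stock diluted in medium) or ethanol-only control added. Growth followed by live-cell imaging as confluence (% well area covered) until untreated control reached confluence; value at 150 h of treatment. Eight replicates per condition, mean ± S.E.M.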

For series [3], the system named is LNCaP C4-2B. In words: Antiproliferative activity against human C4-2B cells at 1 uM after 150 hrs. The format is functional, cell-based. In short, it runs like this:
as §1

Series [4] concerns LNCaP C4-2. In words: Cytotoxicity against human C4-2 cells assessed as reduction in cell viability at 1 uM after 48 hrs by acridine orange/DAPI staining based assay. The format is functional. In short, it runs like this: (§2)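 Cells trypsinized, pelleted, resuspended in PBS and stained with acridine orange/DAPI; viability and cell count read on an NC-3000 image cytometer. n = 4 treated, n = 10 control; mean ± S.E.M.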

Series [5] concerns LNCaP C4-2B. In words: Cytotoxicity against human C4-2B cells assessed as reduction in cell viability at 1 uM after 48 hrs by acridine orange/DAPI staining based assay. The series is classed as functional. In short, it runs like this:
as §2

Series [6] deals with PNT2. In words: Inhibition of cell proliferation in human PNT2 cells at 1 uM after 150 hrs. The series is classed as cell-based. The settings on record: pnt2, 150 h. In short, it runs like this:
as §1

The test system of series [7] is LNCaP C4-2. In words: Inhibition of complex 1 in human C4-2 cells assessed as reduction in oxygen rate at 1 uM incubated for 1 hr followed by rotenone and antimycin addition. The format is cell-based. In short, it runs like this:
(§3)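 Cells seeded at 20,000/well on poly-L-lysine-coated Seahorse XF96 plates for 16 h, then moved into carbonate-free RPMI assay buffer (4.5 g/L glucose, pyruvate, GlutaMAX, pH 7.4). […] Rotenone-insensitive rate subtracted and traces normalized to 100% pre-addition. n = 6 treated, 16 controls; mean ± S.E.M.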

For series [8], the system named is PNT2. In words: Inhibition of complex 1 in human PNT2 cells assessed as reduction in oxygen rate at 1 uM incubated for 1 hr followed by rotenone and antimycin addition. The format is cell-based. In short, it runs like this:
as §3

For series [9], the system named is LNCaP C4-2B. In words: Inhibition of complex 1 in human C4-2B cells assessed as reduction in oxygen rate at 1 uM incubated for 1 hr followed by rotenone and antimycin addition. The format is cell-based. In short, it runs like this:
as §3

Series [10] concerns LNCaP C4-2. In words: Cytotoxicity against human C4-2 cells assessed as reduction in cell count at 1 uM after 48 hrs by acridine orange/DAPI staining based assay. The series is classed as functional. In short, it runs like this:
as §2

In series [11] the test system is PNT2. In words: Cytotoxicity against human PNT2 cells assessed as reduction in cell viability at 1 uM after 48 hrs by acridine orange/DAPI staining based assay. The settings on record: pnt2, 48 h. In short, it runs like this: as §2
The test system of series [12] is LNCaP C4-2B. In words: Cytotoxicity against human C4-2B cells assessed as reduction in cell count at 1 uM after 48 hrs by acridine orange/DAPI staining based assay. The series is classed as functional. In short, it runs like this: as §2
A further series concerns MEF. In words: Cytotoxicity against PTEN-deficient MEF at 0.5 uM after 24 hrs by MTT assay relative to control. The format is cell-based. The settings on record: mouse.
Series [13] has as its system PNT2. In words: Cytotoxicity against human PNT2 cells assessed as reduction in cell count at 1 uM after 48 hrs by acridine orange/DAPI staining based assay. To be noted: pnt2, 48 h. In short, it runs like this: as §2
A further series has as its system LNCaP. In words: Cytotoxicity against human LNCAP cells. The series is classed as functional. To be noted: read-out: ED50 (the source's name).

pEC50, pIC50: −log10 of the molar value. Active and inactive are the calls of the source. The rule behind the calls is not given here.

Experimental findings from ChEMBL document CHEMBL4619765 (J Nat Prod, 2020) are described below.

With `COc1cc2c(cc1OC)[C@@H]1[C@H](O)c3ccc4c(c3O[C@@H]1CO2)C=CC(C)(C)O4`, the pIC50 in series [1] is 7.84.
The same measure, in the same setting: to `COc1cc2c(cc1OC)[C@]1(O)C(=O)c3ccc4c(c3O[C@@H]1CO2)C[C@H](C(C)(O)CO)O4` (stereo not given in full) belongs < 5.00.
Take `C=C(C)CCc1c(O)ccc2c1O[C@@H]1COc3cc(OC)c(OC)cc3[C@@H]1C2=O`: in [1], the pIC50 is 6.24.
Consider `COc1cc2c(cc1OC)[C@]1(O)[C@H](O)c3ccc4c(c3O[C@@H]1CO2)C[C@H](C(C)(C)O)O4`, for which the pIC50 in series [1] is < 5.00.
In the case of `COc1cc2c(cc1OC)[C@]1(O)[C@H](O)c3ccc4c(c3O[C@@H]1CO2)C=CC(C)(C)O4`, the pIC50 in series [1] was 6.87.
Consider `C=C(C)[C@H]1Cc2c(ccc3c2O[C@@H]2COc4cc(OC)c(OC)cc4[C@]2(O)[C@@H]3O)O1`, for which the negative logarithm of the IC50 (pIC50) in [1] is 6.90.
In the case of `COc1cc2c(cc1OC)[C@@H]1C(=O)c3ccc4c(c3O[C@@H]1CO2)C[C@H](C(C)(O)CO)O4` (stereo not given in full), the outcome in the series with LNCaP C4-2 [2], with LNCaP C4-2B [3] and with LNCaP C4-2 [10] was Active. Besides, the result with LNCaP C4-2 [4] and in the series on LNCaP C4-2B [5] was inactive. Further, the Activity entry in the series on PNT2 [6] and in the series on PNT2 [11] was “Non-Toxic” each time. Besides, the inhibition entry in the series on LNCaP C4-2 [7], in the series on PNT2 [8] and with LNCaP C4-2B [9] was “Active” each time. For the same molecule, the pIC50 in [1] is 5.74.
In the case of `C=C(CO)[C@H]1Cc2c(ccc3c2O[C@@H]2COc4cc(OC)c(OC)cc4[C@@H]2[C@@H]3O)O1`, the pIC50 in series [1] was 6.34.
As for `C=C(CO)[C@H]1Cc2c(ccc3c2O[C@@H]2COc4cc(OC)c(OC)cc4[C@]2(O)[C@@H]3O)O1`, in [1], the pIC50 is < 5.00.
Still for that read-out and setting: to `C=C(C)[C@H]1Cc2c(ccc3c2O[C@@H]2COc4cc(OC)c(OC)cc4[C@@H]2[C@@H]3O)O1` belongs 7.94; to `COc1cc2c(cc1OC)[C@]1(O)[C@H](O)c3ccc4c(c3O[C@@H]1CO2)C[C@H](C(C)(O)CO)O4` (stereo not given in full), < 5.00; to `COc1cc2c(cc1OC)[C@@H]1[C@H](O)c3ccc4c(c3O[C@@H]1CO2)C[C@H](C(C)(C)O)O4`, 6.12.
As for `C=C(C)C(=O)Cc1c(O)ccc2c1O[C@@H]1COc3cc(OC)c(OC)cc3[C@]1(O)C2=O`, in series [1], the pIC50 was < 5.00.
Same read-out and setting: to `C=C(C)C(=O)Cc1c(O)ccc2c1O[C@@H]1COc3cc(OC)c(OC)cc3[C@@H]1C2=O` belongs 5.59; to `COc1cc2c(cc1OC)[C@]1(O)C(=O)c3ccc4c(c3O[C@@H]1CO2)C[C@H](C(C)(C)O)O4`, < 5.00; to `COc1cc2c(cc1OC)[C@@H]1C(=O)c3ccc4c(c3O[C@@H]1CO2)C(O)C(O)C(C)(C)O4` (mixture of isomers), 5.27.
For the molecule `COc1cc2c(cc1OC)[C@@H]1C(=O)c3ccc4c(c3O[C@@H]1CO2)CCC(C)(CO)O4` (mixture of isomers), the pIC50 in [1] was 6.71.
As to `COc1cc2c(cc1OC)[C@@H]1C(=O)c3ccc4c(c3O[C@@H]1CO2)C[C@H](C(C)CO)O4` (mixture of isomers), the result in the series on LNCaP C4-2 [2], in the series with LNCaP C4-2B [3], in the series on LNCaP C4-2B [12] and with LNCaP C4-2 [10] was Active. In addition, the outcome with LNCaP C4-2 [4] and in the series on LNCaP C4-2B [5] was inactive. Also, the Activity entry in the series on PNT2 [6] and in the series on PNT2 [11] was “Non-Toxic” in each case. In addition, the inhibition result in the series with LNCaP C4-2 [7], in the series on PNT2 [8] and in the series with LNCaP C4-2B [9] was “Active” each time. For the same molecule, in series [1], the pIC50 was 6.64.
On to `COc1cc2c(cc1OC)[C@]1(O)C(=O)c3ccc4c(c3O[C@@H]1CO2)C[C@H](C(C)CO)O4` (mixture of isomers), for which the pIC50 in [1] was 5.45.
For `COc1cc2c(cc1OC)[C@@H]1[C@H](O)c3ccc4c(c3O[C@@H]1CO2)C[C@H](C(C)CO)O4` (mixture of isomers), the negative-log IC50 (pIC50) in [1] was 6.34.
For `COc1cc2c(cc1OC)[C@]1(O)[C@H](O)c3ccc4c(c3O[C@@H]1CO2)C[C@H](C(C)CO)O4` (mixture of isomers), the pIC50 in [1] was 5.53.
For the molecule `COc1cc2c(cc1OC)[C@@H]1[C@H](O)c3ccc4c(c3O[C@@H]1CO2)C[C@H](C(C)(O)CO)O4` (mixture of isomers), the pIC50 in [1] was 5.34.
For `COc1cc2c(cc1OC)[C@@H]1C(=O)c3ccc4c(c3O[C@@H]1CO2)CC(O)C(C)(C)O4` (mixture of isomers), in [1], the pIC50 was 6.07.
Take `C=C(CO)[C@H]1Cc2c(ccc3c2O[C@@H]2COc4cc(OC)c(OC)cc4[C@]2(O)C3=O)O1` [DABINOL]: in series [1], the pIC50 is 5.42.
`COc1cc2c(cc1OC)[C@@H]1C(=O)c3ccc4c(c3O[C@@H]1CO2)C[C@H](C(C)(C)O)O4` [DALPANOL]: the result with LNCaP C4-2 [2], in the series with LNCaP C4-2B [3] and with LNCaP C4-2 [10] was Active. For the same molecule, the outcome in the series on LNCaP C4-2 [4] and in the series with LNCaP C4-2B [5] was inactive. Besides, the Activity result with PNT2 [6] and with PNT2 [11] was “Non-Toxic” each time. In addition, the inhibition entry in the series on LNCaP C4-2 [7], in the series on PNT2 [8] and in the series on LNCaP C4-2B [9] was “Active” each time. Further, the pIC50 in [1] was 6.19.
As to `COc1cc2c(cc1OC)[C@@H]1C(=O)c3ccc4c(c3O[C@@H]1CO2)C=CC(C)(C)O4` [DEGUELIN], in series [1], the pIC50 was 7.97. Moreover, in the series on MEF, the Activity is given as 70%.
For `C=C(C)[C@H]1Cc2c(ccc3c2O[C@@H]2COc4cc(OC)c(OC)cc4[C@]2(O)C3=O)O1` [ROTENOLONE], the pIC50 in [1] was 6.89.
For `C=C(C)[C@H]1Cc2c(ccc3c2O[C@@H]2COc4cc(OC)c(OC)cc4[C@@H]2C3=O)O1` [ROTENONE], the result in the series with LNCaP C4-2 [2], in the series with LNCaP C4-2B [3], in the series with LNCaP C4-2B [12] and in the series with LNCaP C4-2 [10] was Active. In addition, the result with LNCaP C4-2 [4] and in the series with LNCaP C4-2B [5] was inactive. For the same molecule, the Activity result with PNT2 [6] is listed as “Non-Toxic”; in the series with PNT2 [13], “Toxic”; in the series with PNT2 [11], “Non-Toxic”.
For the molecule `COc1cc2c(cc1OC)[C@@H]1C(=O)c3ccc(O)c(CC=C(C)C)c3O[C@@H]1CO2` [ROTENONIC ACID], the pIC50 in series [1] is 5.96.
In the case of `COc1cc2c(cc1OC)[C@]1(O)C(=O)c3ccc4c(c3O[C@@H]1CO2)C=CC(C)(C)O4` [TEPHROSIN], the pEC50 with LNCaP was 6.15 to 6.52.
